Assay results taken from PubChem BioAssay.
Activity calls are given as the source filed them.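 The calls were made as follows, unless noted: active = duplicate-averaged activation above buffer control mean plus 5 SD of those controls; inactive = the rest.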

Columns and labels:
[1] = thallium flux activation in parental CHO cells, counter-screen for KCNQ1 potentiator project (AID 493006); settings: parental CHO-K1 cells, FluxOR thallium flux, at 10 µM; hits give high values;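 as to activation: fluorescence ratio of max minus min over baseline after K+ and Tl+ depolarization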
Procedure, shortened: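 Material: untransfected host CHO-K1 cells with FluxOR thallium dye. Timing: overnight 37 °C plating, 90 min RT dye, 20 min compound. Detection: kinetic FluxOR fluorescence, 10 s baseline, 110 s after stimulus. Read-out basis: max-minus-min fluorescence over baseline, percent of buffer-to-R-L3 span. Replicates: duplicate wells per compound, percent values averaged.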

[2] = biological target: Potassium voltage-gated channel subfamily KQT member 1 (Homo sapiens) (UniProt P51787); test: KCNQ1 potassium channel potentiators, confirmation, FluxOR thallium flux, CHO cells, duplicates (AID 493007;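 active = potentiation averaged over duplicate wells exceeding buffer-only control mean by more than 3 SD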;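 as to outcome: cells depolarized by a potassium plus thallium sulfate stimulus after compound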); settings: KCNQ1 cell line, FluxOR thallium flux fluorescence, at 10 µM; hits give high values, % of reference activator effect, buffer zero
Procedure, shortened: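 Test system – KCNQ1-expressing CHO cell line · Incubation – FluxOR dye loading 90 min, compound exposure 20 min, room temperature · Detection – FluxOR Tl+ flux fluorescence, 10 s baseline plus 110 s recording · Controls – buffer-only wells as 0% and R-L3 activator as 100%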

[3] = biological target: Potassium voltage-gated channel subfamily KQT member 2 (Rattus norvegicus) (UniProt O88943); test: rat KCNQ2 channel potentiation, selectivity assay for KCNQ1 potentiator project, KCNQ2-CHO-K1 cells (AID 493009;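 active = mean duplicate potentiation above the buffer control mean plus 5 SD of buffer wells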;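 also: assay conditions were tuned for KCNQ1 rather than KCNQ2 modulators; signal is max minus min fluorescence divided by baseline after thallium stimulus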); settings: FluxOR thallium flux fluorescence, at 10 µM; hits give high values, scaled: buffer 0, activator control 100
[4] = biological target: Potassium voltage-gated channel subfamily KQT member 1 (Homo sapiens) (UniProt P51787); test: KCNQ1 channel current potentiators, confirmation, orthogonal assay for KCNQ1 potentiator project, IonWorks patch clamp, KCNQ1-CHO cells (AID 493184;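 active = current rise at least 3 SD above the untreated control mean in each of two repeat wells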); settings: automated patch clamp current, at 10 µM; hits give high values
Procedure, shortened: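 Read-out: Percent current increase versus pre-compound level | Assay system: CHO cells carrying KCNQ1 | Measured by: Automated perforated-patch electrophysiology | Medium: External bath solution at pH 7.4 | Dosing: One dose, 10 µM final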

[5] = biological target: Potassium voltage-gated channel subfamily E member 1 (Homo sapiens) + Potassium voltage-gated channel subfamily KQT member 1 (Homo sapiens) (UniProt P15382+P51787); test: KCNQ1/KCNE1 complex potentiators, confirmation, selectivity assay for KCNQ1 potentiator project, thallium flux, CHO-K1 KCNQ1/E1 cells (AID 493186;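 active = mean duplicate activation above the buffer control mean plus 5 SD of those controls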); settings: FluxOR thallium flux, at 10 µM; hits give high values
Procedure, shortened: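 Test system: CHO-K1 cells with KCNQ1/E1; dosing: one test concentration; signal: FluxOR Tl+ flux fluorescence, kinetic read; incubation: 90-min dye loading then 20-min compound exposure, both at room temperature; read-out basis: percent of R-L3 effect over buffer; replication: duplicate wells per compound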

Sequence of Potassium voltage-gated channel subfamily KQT member 1 (Homo sapiens) (P51787 whole entry, looked up): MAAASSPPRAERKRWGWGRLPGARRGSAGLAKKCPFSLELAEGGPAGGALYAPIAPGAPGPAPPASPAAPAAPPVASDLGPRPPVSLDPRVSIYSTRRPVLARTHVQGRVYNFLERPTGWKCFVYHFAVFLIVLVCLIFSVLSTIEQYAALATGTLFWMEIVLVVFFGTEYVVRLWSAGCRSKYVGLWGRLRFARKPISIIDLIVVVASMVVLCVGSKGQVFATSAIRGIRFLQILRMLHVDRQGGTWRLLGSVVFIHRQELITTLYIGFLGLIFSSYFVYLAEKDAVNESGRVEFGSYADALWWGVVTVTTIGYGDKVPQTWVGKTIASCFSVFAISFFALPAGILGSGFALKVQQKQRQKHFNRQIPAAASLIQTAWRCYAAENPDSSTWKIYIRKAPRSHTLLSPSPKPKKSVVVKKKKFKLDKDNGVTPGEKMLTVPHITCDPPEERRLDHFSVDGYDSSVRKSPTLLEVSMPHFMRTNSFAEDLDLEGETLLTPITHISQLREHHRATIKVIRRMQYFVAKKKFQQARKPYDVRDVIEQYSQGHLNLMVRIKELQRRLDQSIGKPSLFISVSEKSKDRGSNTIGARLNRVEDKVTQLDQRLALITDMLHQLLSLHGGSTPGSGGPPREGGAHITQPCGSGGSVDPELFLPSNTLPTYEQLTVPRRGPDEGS
Sequence of Potassium voltage-gated channel subfamily E member 1 (Homo sapiens) + Potassium voltage-gated channel subfamily KQT member 1 (Homo sapiens) (P51787 whole entry, looked up): as the sequence (P51787 whole entry, looked up) above
Sequence of Potassium voltage-gated channel subfamily KQT member 2 (Rattus norvegicus) (O88943 whole entry, looked up): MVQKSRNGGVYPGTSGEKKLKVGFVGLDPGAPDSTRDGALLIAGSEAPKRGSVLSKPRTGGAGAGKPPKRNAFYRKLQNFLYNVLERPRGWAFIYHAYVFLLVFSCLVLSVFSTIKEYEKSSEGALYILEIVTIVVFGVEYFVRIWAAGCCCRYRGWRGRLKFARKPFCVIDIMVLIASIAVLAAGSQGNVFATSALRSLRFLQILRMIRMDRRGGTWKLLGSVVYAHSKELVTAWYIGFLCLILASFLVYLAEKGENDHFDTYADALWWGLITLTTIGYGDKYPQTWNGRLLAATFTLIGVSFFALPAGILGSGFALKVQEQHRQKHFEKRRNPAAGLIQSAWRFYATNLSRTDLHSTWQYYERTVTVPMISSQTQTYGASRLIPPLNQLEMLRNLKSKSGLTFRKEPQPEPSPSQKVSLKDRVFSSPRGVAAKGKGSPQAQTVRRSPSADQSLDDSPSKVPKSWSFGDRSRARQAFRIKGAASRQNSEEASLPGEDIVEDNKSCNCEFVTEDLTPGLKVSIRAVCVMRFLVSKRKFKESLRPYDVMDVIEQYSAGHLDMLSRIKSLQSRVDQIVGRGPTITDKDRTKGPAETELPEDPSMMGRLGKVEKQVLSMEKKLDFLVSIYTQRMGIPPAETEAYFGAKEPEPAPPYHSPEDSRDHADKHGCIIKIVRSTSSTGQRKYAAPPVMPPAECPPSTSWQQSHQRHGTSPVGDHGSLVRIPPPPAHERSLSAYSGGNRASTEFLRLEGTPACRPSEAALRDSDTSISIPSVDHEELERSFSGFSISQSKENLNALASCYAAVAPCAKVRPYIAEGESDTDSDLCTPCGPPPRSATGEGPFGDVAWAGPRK

Cc1cc(/C=N\NC(=O)CC(=O)NC2CCCCC2)c(C)n1-c1cccc(Cl)c1Cl
inactive: outcome [1] | outcome [2] | outcome [4]
active: potentiation [3] 153%

Cc1nn2c(c1-c1ccccc1)NC1=C(C(=O)CCC1)C2c1ccccc1 (stereo unspecified)
inactive: outcome [1] | outcome [2] | outcome [3] | outcome [4]

O=C(CCc1ccccc1)Nc1nccs1
inactive: outcome [1] | outcome [2] | outcome [3] | outcome [4]

O=C(NCc1ccccc1)C(=O)Nc1nc(C23CC4CC(CC(C4)C2)C3)cs1
inactive: outcome [1] | outcome [2] | outcome [3] | outcome [4] | outcome [5]

Cc1cccc(N2CCN(C(=O)Cn3sc4nc(C)cc(C)c4c3=O)CC2C)c1 (stereo unspecified)
inactive: outcome [1] | outcome [2] | outcome [3] | outcome [4] | outcome [5]

CCn1c(CCNC(=O)c2ccc(Cl)cc2Cl)n[nH]c1=S
inactive: outcome [1] | outcome [2] | outcome [3] | outcome [4] | outcome [5]

CC1CCCCN1CCCNC(=O)Cn1ncc2c([nH]c3ccccc32)c1=O (stereo unspecified)
inactive: outcome [1] | outcome [2] | outcome [3] | outcome [4] | outcome [5]

COc1ccc(-n2ccnc(SCC(=O)NC3CCCC3)c2=O)cc1OC
inactive: outcome [1] | outcome [2] | outcome [3] | outcome [4] | outcome [5]

Cn1c(=NC(=O)c2ccco2)sc2cccc(F)c21
inactive: outcome [1] | outcome [2] | outcome [3] | outcome [4]

S=C1NC2(CCCCC2)Cc2ccccc21
inactive: outcome [1] | outcome [2] | outcome [3] | outcome [4]

CCN(CC)C(=S)SCC(=O)Nc1nc(=O)c2ccccc2s1
inactive: outcome [1] | outcome [2] | outcome [3] | outcome [4] | outcome [5]

CCS(=O)(=O)Nc1ccc(C(=O)CC2(O)C(=O)Nc3ccccc32)cc1 (stereo unspecified)
inactive: outcome [1] | outcome [2] | outcome [3] | outcome [4]

C/C(=N\NC(=O)C(=O)Nc1cccc(C(F)(F)F)c1)c1ccc(Cl)s1
inactive: outcome [1] | outcome [2] | outcome [3] | outcome [4]

CCCCOC(=S)NC(=O)c1sc2ccccc2c1Cl
inactive: outcome [4]
active: activation [1] 448% | potentiation [2] 206% | potentiation [3] 365%

CCOC(=O)c1cc(C)sc1NC(=O)CN1CCN(C(=O)c2ccco2)CC1
active: potentiation [2] 17.5%
inactive: outcome [1] | outcome [3] | outcome [4] | outcome [5]

COc1ccccc1C(=O)OCC(=O)Nc1ccc(Cl)cn1
inactive: outcome [1] | outcome [2] | outcome [3] | outcome [4]

COc1ccc(/C=C2\SC(=O)NC2=S)cc1OC
active: activation [1] 154% | potentiation [2] 34% | potentiation [3] 191%
inactive: outcome [4]

O=C(N/N=C/c1ccc([N+](=O)[O-])o1)c1sc2ccccc2c1Cl
inactive: outcome [1] | outcome [2] | outcome [3] | outcome [4] | outcome [5]

Cc1ccc(-n2c(=S)[nH]c3c(oc4ccccc43)c2=O)cc1C
inactive: outcome [4]
active: activation [1] 160% | potentiation [2] 23.5% | potentiation [3] 150%

O=C(NC(=S)Nc1ccccc1N1CCCC1)c1ccc(-c2cccc([N+](=O)[O-])c2)o1
inactive: outcome [1] | outcome [2] | outcome [3] | outcome [4] | outcome [5]

CN1CCN(c2ccc(S(=O)(=O)N3CCCCC3)cc2NC(=O)COc2cccc(Cl)c2)CC1
inactive: outcome [1] | outcome [2] | outcome [3] | outcome [4] | outcome [5]

O=C(NC1CCCC1)C(=O)N(Cc1cccnc1)C(C(=O)NC1CCCC1)c1ccco1 (stereo unspecified)
active: potentiation [2] 35%
inactive: outcome [1] | outcome [3] | outcome [4] | outcome [5]

CCC1(CC)Cc2ccccc2-c2[nH]c(=S)[nH]c(=O)c21
inactive: outcome [1] | outcome [2] | outcome [3] | outcome [4] | outcome [5]

O=C(NC(=S)Nc1ccc(N2CCCCC2)cc1)c1ccco1
active: activation [1] 214% | potentiation [2] 180% | potentiation [3] 228%
inactive: outcome [4]

CCSc1nnc(-c2ccncc2)n1Cc1ccccc1
inactive: outcome [1] | outcome [2] | outcome [3] | outcome [4] | outcome [5]

COC(=O)N/N=C/c1cc(C)n(-c2ccc(F)cc2)c1C
inactive: outcome [1] | outcome [2] | outcome [3] | outcome [4] | outcome [5]

CCOC(=O)c1ccccc1N1C(=O)CSC1=S
inactive: outcome [1] | outcome [2] | outcome [3] | outcome [4]

Cn1c(O)c(N=NC(=S)Nc2ccccc2F)c2cc(S(=O)(=O)N3CCOCC3)ccc21
inactive: outcome [1] | outcome [2] | outcome [3] | outcome [4] | outcome [5]

CC1=NOC(=O)/C1=C\c1ccc(-c2ccc(Br)cc2)o1
inactive: outcome [1] | outcome [2] | outcome [3] | outcome [4] | outcome [5]

CC1SCC(=NOCc2c(Cl)cccc2Cl)CS1 (stereo unspecified)
inactive: outcome [1] | outcome [2] | outcome [3] | outcome [4]
